The record followed here is the array DNA melting data of Ke et al. (doi:10.1101/2024.01.08.574731).

A short description of series [1]: folding enthalpy; higher = less favourable; fluorescence melt of hairpins on a sequencing array, two-state fit. As to conditions: sodium 0.088 M. Put shortly: (§1)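 Hairpins were imaged by Cy3 fluorescence on a sequenced MiSeq flow cell with annealed Cy3 and quencher oligos, in 50 mM Na-HEPES pH 8.0, 25 mM NaCl, in 2.5 °C steps up to 60 °C. Bootstrapped two-state fits of normalised signals gave melting temperature and folding enthalpy. Four replicates were combined by inverse variance, and fitted temperatures were raised by 9.35 °C to match UV melts.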

Series [2] is described as follows: melting temperature; fluorescence melt of hairpins on a sequencing array, two-state fit, raised by 9.35 °C to match UV melts. As to conditions: sodium 0.088 M. Summed up:
as §1

Take GAGATGGGAAACCGTCTC ((((.((....)).)))): the folding enthalpy in series [1] is -38.2 kcal/mol. Further, the Tm in series [2] stood at 49.6 °C.
On to GAGATGGGAAACTATCTC (((((.(....).))))), for which the folding enthalpy in series [1] is -32 kcal/mol. Also, in series [2], the Tm was 40.7 °C.
Turning to GAGCAAGCGAAAGCTCTC (((..(((....)))))), in series [1], the folding enthalpy is -11.6 kcal/mol. In series [2], the Tm turned out to be 35.1 °C.
Taken in the same sequence, the figures for GAGCACGAAAGTGACTC ((((((....))).))) were -19.5 kcal/mol and 47.3 °C.
Regarding GAGCAGAAATGCTC (((((....))))), the folding enthalpy in series [1] is -29.8 kcal/mol. Further, the Tm in series [2] was 53.6 °C.
Taken in the same sequence, the figures for GAGCAGGGAAACCTACTC (((.(((....))).))) were -22.1 kcal/mol and 39.5 °C.
For GAGCATGGAAACATGCCC (.(((((....))))).), the folding enthalpy in series [1] is -12.8 kcal/mol. Also, the Tm in series [2] stood at 44 °C.
With GAGCATGGAAACGTGCTC (((((.(....).))))), the folding enthalpy in series [1] was -47.3 kcal/mol. The Tm in series [2] is 52.9 °C.
In the same order, the values of GAGCCACGAAAGTGACTC (((.(((....))).))) are -45.2 kcal/mol and 54.5 °C.
Take GAGCCACGAAAGTGCTC (((.(((....)))))): the folding enthalpy in series [1] was -19.9 kcal/mol. Also, the Tm in series [2] was found to be 54.2 °C.
In the same order, the values of GAGCCAGCGAAAGCTCTC (((..(((....)))))) are -10.3 kcal/mol and 34.8 °C.
In the same order, the values of GAGCCAGGAAACTGGCCC (.(((((....))))).) are -11.3 kcal/mol and 45.8 °C.
As for GAGCCCCCGAAAGGGCTC (((..(((....)))))), the folding enthalpy in series [1] was -32.3 kcal/mol. The Tm in series [2] was 65.4 °C.
Take GAGCCCGAAAGGGACTC ((((((....))).))): the folding enthalpy in series [1] is -22.9 kcal/mol. Also, in series [2], the Tm stood at 54.8 °C.
GAGCCCGAAAGGGGGCTC ((((((....)))..))): the folding enthalpy in series [1] is -22.8 kcal/mol. Also, the Tm in series [2] turned out to be 68.6 °C.
Take GAGCCCGCGAAAGCGCTC (((..(((....)))))): the folding enthalpy in series [1] was -11.2 kcal/mol. Also, in series [2], the Tm came out at 39.2 °C.
In the same order, the values of GAGCCCGGAAACGGGTTC ((.((((....)))).)) are -27 kcal/mol and 56.7 °C.
As to GAGCCGGCGAAAGCCCTC (((..(((....)))))), the folding enthalpy in series [1] was -8.17 kcal/mol. In addition, in series [2], the Tm came to 28.7 °C.
In the same order, the values of GAGCCTGGAAACAGACTC (((.(((....))).))) are -31.9 kcal/mol and 43.6 °C.
Taken in the same sequence, the figures for GAGCCTGGAAACGGGTTC ((.((.(....).)).)) were -27.5 kcal/mol and 36.4 °C.
Take GAGCGACCGAAAGGTCTC (((..(((....)))))): the folding enthalpy in series [1] was -10.2 kcal/mol. For the same sequence, the Tm in series [2] is 33.1 °C.
In the same order, the values of GAGCGCCGAAAGGCTCTC (((.(((....))).))) are -21.4 kcal/mol and 50.7 °C.
Taken in the same sequence, the figures for GAGCGCGAAAGCGACCTC ((((((....)))..))) were -11.8 kcal/mol and 46.6 °C.
As for GAGCGCGAAAGCGCCCTC ((((((....)))..))), in series [1], the folding enthalpy was -7.61 kcal/mol. In addition, the Tm in series [2] turned out to be 46.8 °C.
In the case of GAGCGCGAAAGCGTACTC ((((((....)))..))), in series [1], the folding enthalpy is -12.1 kcal/mol. Further, the Tm in series [2] amounted to 44.4 °C.
Consider GAGCGGACGAAAGTCCTC (((..(((....)))))), for which, in series [1], the folding enthalpy was -8.32 kcal/mol. The Tm in series [2] was found to be 29.9 °C.
Taken in the same sequence, the figures for GAGCGGGCGAAAGCCCTC (((..(((....)))))) were -6.71 kcal/mol and 25.9 °C.
In the same order, the values of GAGCGGGGAAACCTGCTC ((((.((....)).)))) are -30.6 kcal/mol and 57.3 °C.
Regarding GAGCGTCCGAAAGGACTC (((..(((....)))))), in series [1], the folding enthalpy is -7.91 kcal/mol. Also, the Tm in series [2] was found to be 30.7 °C.
As for GAGCGTGGAAACACACTC (((.(((....))).))), in series [1], the folding enthalpy is -30.5 kcal/mol. Besides, the Tm in series [2] came out at 45.9 °C.
Regarding GAGCGTGGAAACACGTTC ((.((((....)))).)), the folding enthalpy in series [1] was -24.7 kcal/mol. The Tm in series [2] worked out at 52.5 °C.
In the case of GAGCGTGGAAACATGCTC ((((.((....)).)))), the folding enthalpy in series [1] was -55.5 kcal/mol. In series [2], the Tm amounted to 55 °C.
Regarding GAGCGTGGAAACGCGTTC ((.((.(....).)).)), in series [1], the folding enthalpy is -12.1 kcal/mol. In addition, in series [2], the Tm was 51.7 °C.
With GAGCTACGAAAGTATCTC (((.(((....))).))), the folding enthalpy in series [1] was -25.1 kcal/mol. Moreover, the Tm in series [2] amounted to 36.9 °C.
Taken in the same sequence, the figures for GAGCTCGCGAAAGCGCTC (((..(((....)))))) were -14.2 kcal/mol and 41.8 °C.
On to GAGCTCGGAAACAAGCTC (((((.(....).))))), for which, in series [1], the folding enthalpy is -30 kcal/mol. Besides, in series [2], the Tm stood at 43 °C.
Taken in the same sequence, the figures for GAGCTCGGAAACGAGCCC (.(((((....))))).) were -7.56 kcal/mol and 59.5 °C.
Taken in the same sequence, the figures for GAGCTCGGAAACGAGTTC ((.((((....)))).)) were -29.1 kcal/mol and 53 °C.
As to GAGCTCGGAAACGGGCTC ((((.((....)).)))), the folding enthalpy in series [1] was -44.2 kcal/mol. Also, the Tm in series [2] came out at 60.7 °C.
For GAGCTGAAAAGCTC (((((....))))), the folding enthalpy in series [1] was -27.2 kcal/mol. Besides, the Tm in series [2] was determined as 57.2 °C.
In the same order, the values of GAGCTGCCGAAAGGCCTC (((..(((....)))))) are -11.3 kcal/mol and 32.7 °C.
Turning to GAGCTGCGAAAGCAACTC (((.(((....))).))), the folding enthalpy in series [1] was -31.8 kcal/mol. Besides, the Tm in series [2] was determined as 51.2 °C.
In the same order, the values of GAGCTGGCGAAAGCCCTC (((..(((....)))))) are -5.81 kcal/mol and 36.6 °C.
Taken in the same sequence, the figures for GAGCTGGGAAACTAGCTC (((((.(....).))))) were -38.7 kcal/mol and 52.5 °C.
As to GAGCTTGAAAAAGCTC ((((((....)))))), in series [1], the folding enthalpy was -41.6 kcal/mol. In addition, the Tm in series [2] was found to be 58.1 °C.
As to GAGCTTGCGAAAGCACTC (((..(((....)))))), the folding enthalpy in series [1] was -10.9 kcal/mol. The Tm in series [2] was determined as 39.7 °C.
In the same order, the values of GAGGACGAAAGTCAGCTC ((((((....)))..))) are -15 kcal/mol and 42 °C.
For GAGGACGAAAGTCATCTC ((((((....)))..))), in series [1], the folding enthalpy is -19.1 kcal/mol. Also, the Tm in series [2] is 51.8 °C.
Take GAGGACGAAAGTCCACTC ((((((....)))..))): the folding enthalpy in series [1] is -12.7 kcal/mol. In series [2], the Tm worked out at 52.4 °C.
For GAGGACGAAAGTCCGCTC ((((((....)))..))), the folding enthalpy in series [1] is -12.1 kcal/mol. The Tm in series [2] was 67.5 °C.
Taken in the same sequence, the figures for GAGGACGGAAACGTCTTC ((.((((....)))).)) were -17.8 kcal/mol and 47.3 °C.
Take GAGGAGAAATCCTC (((((....))))): the folding enthalpy in series [1] was -21.8 kcal/mol. Further, the Tm in series [2] worked out at 43.4 °C.
As to GAGGAGCGAAAGCTCTC (((.(((....)))))), in series [1], the folding enthalpy is -9.17 kcal/mol. The Tm in series [2] is 48.2 °C.
Taken in the same sequence, the figures for GAGGAGCGAAAGCTGCTC (((.(((....))).))) were -34 kcal/mol and 63.7 °C.
Taken in the same sequence, the figures for GAGGAGGAAACTCCTC ((((((....)))))) were -31.2 kcal/mol and 55.9 °C.
As to GAGGCAGGAAACTACCTC ((((.((....)).)))), the folding enthalpy in series [1] was -26.9 kcal/mol. The Tm in series [2] amounted to 40.3 °C.
In the same order, the values of GAGGCAGGAAACTGCCCC (.(((((....))))).) are -9.1 kcal/mol and 44.2 °C.
Consider GAGGCAGGAAACTGCTTC ((.((((....)))).)), for which the folding enthalpy in series [1] was -18 kcal/mol. The Tm in series [2] worked out at 47.7 °C.
In the same order, the values of GAGGCCCGAAAGGGCTC (((.(((....)))))) are -9.95 kcal/mol and 57.9 °C.
Turning to GAGGCCGAAAGGCAACTC ((((((....)))..))), in series [1], the folding enthalpy was -14.2 kcal/mol. Besides, the Tm in series [2] turned out to be 46.7 °C.
As to GAGGCCGAAAGGCGCTC ((((((....))).))), the folding enthalpy in series [1] was -13.8 kcal/mol. Moreover, the Tm in series [2] stood at 57 °C.
Regarding GAGGCCGAAAGGCTCCTC ((((((....)))..))), in series [1], the folding enthalpy was -10.2 kcal/mol. Moreover, the Tm in series [2] is 40.8 °C.
Taken in the same sequence, the figures for GAGGCCGGAAACGGTCTC (((.(((....))).))) were -36 kcal/mol and 64.8 °C.
Take GAGGCGGCGAAAGCCCTC (((..(((....)))))): the folding enthalpy in series [1] is -11 kcal/mol. The Tm in series [2] stood at 43.1 °C.
For the sequence GAGGCGGGAAACCACCCC (.((.((....)).)).), the folding enthalpy in series [1] is -13.6 kcal/mol. For the same sequence, the Tm in series [2] amounted to 27.8 °C.
With GAGGCGGGAAACCGTCTC (((.(((....))).))), the folding enthalpy in series [1] was -38.3 kcal/mol. Further, in series [2], the Tm stood at 56.8 °C.
In the case of GAGGCGGGAAACTGCCTC (((((.(....).))))), the folding enthalpy in series [1] was -39.1 kcal/mol. For the same sequence, in series [2], the Tm is 61.1 °C.
Consider GAGGCTCCGAAAGGACTC (((..(((....)))))), for which, in series [1], the folding enthalpy was -15.5 kcal/mol. Also, the Tm in series [2] was 34.4 °C.
With GAGGGAGGAAACTCCCTC (((((((....))))))), the folding enthalpy in series [1] is -41.1 kcal/mol. Also, in series [2], the Tm is 62.9 °C.
GAGGGCCGAAAGGCCTC (((.(((....)))))): in series [1], the folding enthalpy is -9.74 kcal/mol. The Tm in series [2] is 52.6 °C.
Taken in the same sequence, the figures for GAGGGCCGAAAGGCTCTC (((.(((....))).))) were -30.6 kcal/mol and 67 °C.
With GAGGGCGAAAGCCAGCTC ((((((....)))..))), in series [1], the folding enthalpy was -13.7 kcal/mol. For the same sequence, the Tm in series [2] turned out to be 46.7 °C.
In the same order, the values of GAGGGCGAAAGCCATCTC ((((((....)))..))) are -16.2 kcal/mol and 65.6 °C.
